Compounds with a hit are over-represented: about 2.6% of the library has one in this group of screens.
SENP8 block-1: SENP8 (human) protease inhibition | Q96LD8 | recombinant SENP8, Nedd8 substrate fluorescence | inhibition, % at 20 µM | 360,000 compounds, 0.64% hits | AID 602440; in the data active = inhibition mostly above about 40%, no sharp cut-off; inactive = mostly below about 27%
SENP8 block-2: inhibitors of human SENP8 protease; Q96LD8; purified SENP8, Z-RLRGG-aminoluciferin cleavage, luminescence; inhibition, % at 10 µM; 330,000 compounds, 1.2% hits; AID 2540; in the data active = inhibition above about 50%
SENP7 block: SENP7 protease inhibition; 330,000 compounds, 1.5% hits; recombinant SENP7, Z-RLRGG-aminoluciferin luminescence, 40 min; AID 434973; inhibition, % at 5 µM; Q9BQF6;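 active = inhibition above about 50% at the single test dose, limit read from the data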
SENP1 inh: blocks the human SENP1 SUMO protease catalytic domain | recombinant SENP1 catalytic domain, CyPet-SUMO1-YPet FRET cleavage | AID 624204 | inhibition, % at 10 µM | Q9P0U3 | 360,000 compounds, 0.21% hits;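 active = inhibition at least 30% at 10 µM, raw YFP signal under a set limit, fluorescence ratio 0.5 to 1.5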
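Material: hSENP1 catalytic domain, recombinant; medium: Tris pH 8 with BME, BSA, NP40 and catalase; compound: single concentration of 10 µM compound, 0.5% DMSO final; technique: FRET read of cyan and yellow fluorescence; timing: 50 min enzyme reaction, room temperature, light-protected; reagent: SFCypet-SUMO1-SFYpet substrate at 25 nM; control set: no-enzyme low, enzyme-DMSO high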
Platelet DG rel: modulates dense granule release in human platelets. human platelet-rich plasma, SFLLRN dense granule ATP release, luminescence. inhibition, %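 (compounds screened at 7.5 µM in platelet-rich plasma)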. 300,000 compounds, 0.22% hits;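 active = mean replicate score, as percent of positive control, at or above 50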
SENP6 inh: blocks the human protease SENP6; Recombinant SENP6 catalytic domain, aminoluciferin luminescence; Q9GZR1; 330,000 compounds, 1.8% hits; inhibition, % at 10 µM;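 active = inhibition above about 50% at the single tested dose, limit read from the data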
Target sequence (Q9GZR1 628-1112 limits assumed): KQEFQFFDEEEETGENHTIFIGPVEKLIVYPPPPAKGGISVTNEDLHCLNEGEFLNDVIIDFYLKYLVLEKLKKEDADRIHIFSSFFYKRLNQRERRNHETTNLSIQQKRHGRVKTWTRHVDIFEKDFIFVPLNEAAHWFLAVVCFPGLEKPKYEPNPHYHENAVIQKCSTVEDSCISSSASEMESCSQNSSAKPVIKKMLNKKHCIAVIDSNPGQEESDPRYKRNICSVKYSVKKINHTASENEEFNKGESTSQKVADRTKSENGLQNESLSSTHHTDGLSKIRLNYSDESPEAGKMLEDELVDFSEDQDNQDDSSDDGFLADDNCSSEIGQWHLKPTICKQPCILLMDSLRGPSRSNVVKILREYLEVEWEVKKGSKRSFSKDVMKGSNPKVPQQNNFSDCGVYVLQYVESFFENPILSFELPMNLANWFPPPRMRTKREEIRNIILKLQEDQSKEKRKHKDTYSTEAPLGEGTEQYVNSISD
Hits are given with their value; - = inactive; . = no result shown.

SMILES	SENP8 block-1	SENP8 block-2	SENP7 block	SENP1 inh	Platelet DG rel	SENP6 inh
COc1ccc(C(=O)COC(=O)c2cccnc2SC)cc1	-	-	70.5	-	-	-
S=C(c1ccc(N2CCOCC2)cc1)N1CCOCC1	-	-	-	-	-	-
CSc1ccccc1NC(=O)CN(C)C(C)C(=O)Nc1ccc(C#N)cc1 (centres undefined)	-	-	-	-	-	-
Cc1[nH]n(-c2ccccc2)c(=O)c1/C=N/c1ccccn1	41	-	-	-	-	-
CC(=O)NC12CC3CC(C1)CC(C(=O)N1CCN(S(=O)(=O)c4ccc(Cl)s4)CC1)(C3)C2	-	-	-	-	-	-
O=C(/C=C\Nc1ccc2c(c1)OCO2)c1ccc(Cl)s1	-	-	71	-	-	-
COCCCNC(=O)c1cc2c(s1)CS(=O)(=O)C2	-	-	-	-	-	-
CC1(C)Cc2c(sc3nc(NCCN4CCOCC4)n4ncnc4c23)CO1	-	-	-	-	52.3	-
Cc1nn(-c2ccccc2)c(N)c1N=Nc1cccc(S(=O)(=O)N2CCOCC2)c1	40.7	-	-	-	-	-
COc1ccccc1C(=O)COC(=O)c1ccccc1OCC(=O)Nc1ccc(SC(F)F)cc1	-	-	-	-	-	-
O=[N+]([O-])c1cccc(N/N=C/c2cccc(O)c2O)c1	58	-	-	-	-	-
COc1ccc(NC(=O)N2CCCc3ccccc32)cc1OC	-	-	-	-	-	-
CCN1/C(=C/c2ccc3ccccc3[n+]2CC)C=Cc2ccccc21	42.3	-	-	63.1	-	-
Cc1ccc(C)c(NC(=O)COC(=O)c2c(C)nn(-c3ccccc3)c2C)c1	-	-	-	-	.	-
CC1OC(CC(=O)O)CC2=C1C(=O)c1c(O)cccc1C2=O (centres undefined)	88.7	.	.	-	.	.
O=C1NC(=Nc2ccccc2)S/C1=C\c1cccs1	-	59.2	-	-	-	69.4
COc1ccc(-c2nn(-c3ccccc3)cc2C2CC(c3cccs3)=NN2C(=O)CCCC(=O)O)cc1 (centres undefined)	-	-	-	-	-	-
Cn1c(=O)cc2c3c(c(N4CCCCC4)ccc31)C(=O)c1ccccc1-2	-	-	-	33	-	-
Cc1nc(N)sc1N=Nc1ccccc1C(F)(F)F	-	-	-	-	-	-
O=C1c2ccccc2C(=O)c2c1cccc2N1CCCC1	46	.	.	-	-	.
CCOc1ccc2ccccc2c1/C=N\NC(=O)OC	-	-	-	-	-	-
O=C1C=C(N2CCCCC2)c2ccccc2C1=O	-	83	55	-	-	93
Cn1c(=O)c(-c2cc(=O)[nH][nH]2)c(O)c2ccccc21	-	-	-	-	-	-
CCc1ccc2[nH]c(O)c(N=NC3=NC(=O)CS3)c2c1	27	-	-	-	-	-
O=C(NC(=S)N1CCN(C/C=C/c2ccccc2)CC1)c1ccc(F)cc1	-	-	-	-	-	-
SMILES	SENP8 block-1	SENP8 block-2	SENP7 block	SENP1 inh	Platelet DG rel	SENP6 inh
CCCN1C(=O)/C(=C\C=C2/C=CN(CC)c3ccccc32)SC1=S	54.8	-	-	-	-	-
CCOC(=O)c1sc(N=NC2=C(O)CCCC2=O)c(C(=O)OCC)c1C	53	-	-	-	-	-
COc1ccc(N2CCN(C(=O)c3ccc(COc4ccc5c(C)cc(=O)oc5c4)cc3)CC2)cc1	-	-	-	-	-	-
CCN1C(=O)c2cccc3c(S(=O)(=O)Nc4ccccn4)ccc1c23	-	-	-	-	-	-
Cc1cc(S(=O)(=O)Nc2ccc(C(=O)NCC(C)(C)N3CCOCC3)cc2)ccc1F	-	-	-	-	-	-
O=C1c2cccc(Sc3ccccc3)c2C(=O)c2c(Sc3ccccc3)cccc21	52.2	-	-	-	-	-
COc1cc(/C=C/C(=O)O)ccc1OS(=O)(=O)c1cc(Br)ccc1C	-	-	-	-	.	-
CN(C(=S)Nc1ccccc1)c1ccccc1	-	-	-	-	-	-
CC1C(=O)C(C)C(c2cc(Br)ccc2O)NC1c1cc(Br)ccc1O (centres undefined)	-	.	.	-	.	.
Oc1ccc(/C=N/NC(=S)Nc2cccnc2)c(O)c1O	56	.	.	-	-	.
Cc1ccc(S(=O)(=O)NN=C2CCN(Cc3ccccc3)CC2)cc1	-	-	-	-	-	-

Assay outcomes from PubChem.
